MT1-MMP act inh – blockers of MT1-MMP proenzyme processing, primary screen, HT1080 RFP-PRO-GFP cells, GFP/RFP fluorescence; Matrix metalloproteinase-14 (Homo sapiens), P50281; GFP/RFP ratio fluorescence, overnight; percent of plate control window, DMSO zero; AID 651647, 2012; hit rate 0.061% among 360,000; GFP/RFP ratio change, % at 20 µM;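 active means GFP/RFP ratio change of at least 30% with cell ATP level not reduced by more than half and red fluorescence within 50% of control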
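Read-out: GFP/RFP fluorescence ratio; Test system: RFP-PRO-GFP reporter HT1080 cells; Compound dosing: single-point 20 µM compound, 1% DMSO; Times: overnight compound exposure at 37 °C.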
SKN-1 block – suppressors of acrylamide-induced Pgst-4::GFP reporter in worms, primary screen, SKN-1 inhibitor project, whole organism, uHTS, GFP/RFP fluorescence ratio, strain VP596; C. elegans VP596 Pgst-4::GFP/RFP ratio, 24 h; inhibition, % at 21.8 µM; hit rate 0.49% among 360,000; AID 624304, 2012;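 active means interference check ratio from 0.5 to 1.5 plus GFP to RFP signal ratio inhibition reaching or exceeding a fixed threshold, cut at about 30% in these data, passing the limit was not always enough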
DAGLB inhibitor – DAGLB lipase inhibitors, primary screen, biochemical, fluorescence, HTS | inhibition, % at 5.17 µM | hit rate 0.059% among 340,000 | Diacylglycerol lipase-beta (Homo sapiens), Q8NCG7 | HEK293T DAGLB membrane lysate, EnzChek fluorogenic substrate; in the data active means inhibition above about 34%
bovine MsrA act – bovine MsrA enzyme activators, primary screen, biochemical, absorbance, HTS; hit rate 0.3% among 360,000; purified bovine MsrA, absorbance read-out; activation, % at 10.6 µM; in the data active means activation above about 7.5%
MsrA inhibitor – bovine MsrA enzyme inhibitors, primary screen, biochemical, absorbance, HTS. Methionine sulfoxide reductase A (Bos taurus). inhibition, % at 15.5 µM. AID 651718, 2012. hit rate 0.75% among 360,000. purified bovine MsrA, absorbance read-out; in the data active means inhibition above about 4.5%
MIN6 prolif – inducers of MIN6 beta-cell proliferation, primary screen, ATP luminescence, uHTS; MIN6 cells proliferation, ATPlite luminescence, 48 h; cells starved in 0.2% serum; 100% = growth in 10% serum; hit rate 0.29% among 330,000; proliferation, % at 10 µM;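 active means compounds whose signal lies at least 3.5 SD above the mean of all wells on their plate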
MsrA activ conf – bovine MsrA activators, retest, confirmation, biochemical, absorbance, HTS. shares compounds with bovine MsrA act. purified bovine MsrA, absorbance read-out. activation, % at 10.6 µM. AID 602270, 2012. hit rate 12% among 1,000; in the data active means activation above about 4%;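 further: enzyme coupled to thioredoxin and thioredoxin reductase with NADPH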
Of the large screens only hits and unclear results are named; the others gave an inactive call (follow-up assays come after a bar, where shown); ! = not active in a repeat. Only some compounds are listed: those with a hit (about 1.8% of all), similar ones and a draw of the others.

C=CCn1c(SCCN2CCCC2)nc2c([nH]c3ccccc32)c1=O	bovine MsrA act 8.4 | MsrA activ conf inactive
O=C(c1ccc([N+](=O)[O-])o1)N1CCc2ccccc21	bovine MsrA act 10 | MsrA activ conf inactive
Cc1c(OCC(=O)NCc2ccccn2)ccc2c(-c3ccccc3)cc(=O)oc12	none
CCn1c(=O)cc(OCC(=O)O)c2ccccc21	bovine MsrA act 14.4 | MsrA activ conf inactive
C[C@H]1CN([C@@H](C)CO)C(=O)CCCn2cc(nn2)CO[C@@H]1CN(C)S(=O)(=O)c1ccccc1F	none (no result: MT1-MMP act inh, SKN-1 block, DAGLB inhibitor, bovine MsrA act, MIN6 prolif)
CC1=C(C#N)C(c2ccc(O)cc2)C2=C(CC(C)(C)CC2=O)N1 (stereo not drawn)	bovine MsrA act 10.4 | MsrA activ conf inactive
COC(=O)C1=C(C)N(Cc2ccccc2C(F)(F)F)C(=NCc2cc(OC)c(OC)c(OC)c2)NC1c1ccccc1C(F)(F)F (stereo not drawn)	none (no result: MT1-MMP act inh, SKN-1 block, DAGLB inhibitor, bovine MsrA act, MIN6 prolif)
Cc1cccc2cc3cccc(C)c3nc12	bovine MsrA act 8.9 | MsrA activ conf inactive
COc1ccc(C)cc1N(C(=O)c1ccccc1F)c1nc2ccccc2s1	bovine MsrA act 12.9 | MsrA activ conf inactive
CN(C)CCNC(=O)c1cccc(-c2cnc3c(NC=O)cc(-c4cc(F)c(F)c(F)c4)cn23)c1	bovine MsrA act 8.0 (no result: DAGLB inhibitor, MIN6 prolif) | MsrA activ conf inactive
CCN(CC)C(=O)Cn1cc(C(=O)C(=O)N2CCN(Cc3ccc4c(c3)OCO4)CC2)c2ccccc21	none
COc1ccc(Cc2c(-c3ccc(OC)c(OC)c3)nc3ccc(C)cn23)c(C)c1	bovine MsrA act 13 (no result: DAGLB inhibitor, MIN6 prolif) | MsrA activ conf inactive
O=C(O)C1CSC(CCc2ccccc2)N1 (stereo not drawn)	bovine MsrA act 7.8 | MsrA activ conf inactive
Cc1ccc(NC(=O)NCc2cccnc2)cc1	none
O=C(CC(Nc1ccccc1)C(=O)O)c1ccccc1 (stereo not drawn)	none
COc1ccc(OC)c(/C=N/NC2=NS(=O)(=O)c3ccccc32)c1	none
N#C/C(=C\c1ccc[nH]1)C(=O)NCC1CCCO1 (stereo not drawn)	none
O=C(O)c1cccc2c1-c1ccc(Cl)cc1C2	none (no result: MIN6 prolif)
C[C@@H]1CCCCO[C@@H](CN(C)Cc2ccccc2)[C@@H](C)CN([C@H](C)CO)C(=O)c2cc(N(C)C)ccc2O1	none (no result: MIN6 prolif)
Cc1cc(-c2ccccc2)cc(=O)[nH]1	bovine MsrA act 13 (no result: MIN6 prolif) | MsrA activ conf inactive
COc1ccccc1CNC(=O)CCCn1nc(C)c2c(C)n(-c3ccccc3)nc2c1=O	bovine MsrA act 11.7 | MsrA activ conf inactive
COc1ccc(OC(=O)N(C)C[C@H]2OCc3cn(nn3)CCCC(=O)N([C@H](C)CO)C[C@@H]2C)cc1	none (no result: MIN6 prolif)
COc1ccc(-c2nc(CN3CCC(C(=O)N4CCOCC4)CC3)c(C)o2)cc1C	none
Cc1nc(SCC(=O)NCc2ccc3c(c2)OCO3)c(C#N)c2c1CCCC2	bovine MsrA act 9.2 | MsrA activ conf inactive
CCOC(=O)N(C)c1c(CC)nc2c(OCc3cccc(Cl)c3)cccn12	bovine MsrA act 9.2 (no result: DAGLB inhibitor, MIN6 prolif) | MsrA activ conf inactive
O=C1CN(C(=O)COC(=O)c2cccs2)c2ccccc2N1	none
Cc1ccc(Nc2n[nH]c(=S)s2)cc1C	bovine MsrA act 7.8 (no result: MIN6 prolif) | MsrA activ conf inactive
CCCc1c(C(=O)N/N=C(\C)c2ccc(CC(C)C)cc2)nnn1-c1nonc1N	none (no result: MIN6 prolif)
CN(C(=O)c1ccc(NC(=O)Cc2cccc(NC(=O)C3CCCN(C(=O)C4CC4)C3)c2)cc1)C1CCCC1 (stereo not drawn)	bovine MsrA act 8.3 | MsrA activ conf inactive
Cc1ccc(-c2csc3n[nH]c(=S)n23)cc1	bovine MsrA act 12 | MsrA activ conf inactive
Clc1ccc(-c2nnc(-c3ccccc3)c(-c3ccccc3)n2)cc1	none
CN(C)C(CNC(=S)Nc1ccccc1Cl)c1cccnc1 (stereo not drawn)	bovine MsrA act 7.9 | MsrA activ conf inactive
O=Cc1cscc1[B-](F)(F)F	none (no result: MT1-MMP act inh, SKN-1 block, DAGLB inhibitor, bovine MsrA act, MIN6 prolif)

Screens as filed in PubChem BioAssay.
